# Columns and labels:
# saFabI [1] = target: T1, saFabI (Staphylococcus aureus, UniProt Q6GI75); assay: Forward progress curve kinetics of saFabI inhibition; assay type: biochemical; settings: for tR: residence time tR = 1/k-1, k-1 from progress curves (b); for potency estimated from few doses: read-out: Ki; for slow-binding inhibition of saFabI: curvature of progress curves
# T1 sequence (Q6GI75 1-256): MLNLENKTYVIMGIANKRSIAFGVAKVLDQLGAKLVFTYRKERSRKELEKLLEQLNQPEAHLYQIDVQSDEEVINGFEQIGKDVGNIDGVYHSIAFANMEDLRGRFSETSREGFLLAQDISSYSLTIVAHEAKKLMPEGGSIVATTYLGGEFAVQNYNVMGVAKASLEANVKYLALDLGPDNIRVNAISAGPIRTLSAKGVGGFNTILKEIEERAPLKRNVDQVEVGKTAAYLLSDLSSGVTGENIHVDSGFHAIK
# saFabI R40Q/K41N/S44L = saFabI R40Q/K41N/S44L (Staphylococcus aureus, UniProt Q6GI75, K41N/R40Q/S44L); assay: 32P-NAD+ dissociation kinetics; assay type: binding; settings: for k-1: footnote d: 32P-NAD-based dissociation curve fitted to Eq 5; for tR: residence time tR = 1/k-1, k-1 from 32P-NAD dissociation (d)
# saFabI [2] = target: T1, saFabI; assay: Jump dilution assay; assay type: biochemical; settings: for k-1: footnote c: jump dilution curve fitted to Eq 1; for tR: residence time tR = 1/k-1, k-1 from jump dilution (c); for recovery of enzyme activity after dilution: 1:200 dilution after overnight preincubation with NADP+
# Procedure, shortened: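 Enzyme expressed in E. coli BL21(DE3) and purified by Ni2+ affinity and size exclusion. 10 μM enzyme was preincubated overnight at room temperature with 15 μM inhibitor and 500 μM NADP+. NADPH oxidation was read at 340 nm, 20 °C, and fitted to the Morrison–Walsh integrated equation.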
SMILES,tR (saFabI [1]),k-1 (saFabI R40Q/K41N/S44L),tR (saFabI R40Q/K41N/S44L),also measured
N#Cc1ccccc1Oc1ccc(Br)cc1O [PT443],210.9 ^b min,,,
CCc1ccc(Oc2ccccc2)c(O)c1 [PT01],63.8 ^b min,0.72 ± 0.08 ^d hr^-1,83.3 ^d min,
"Cc1ccc(Oc2ccccc2)c(O)c1 [PT53, 5-Methyl-2-phenoxyphenol]",17.3 ^b min,,,k-1 (saFabI [2]): 4.53 ± 0.08 ^c hr^-1; tR (saFabI [2]): 13.2 ^c min; potency estimated from few doses (saFabI [1]): 0.38 ± 0.03 nM
Oc1ccccc1Oc1ccccc1 [PT51],≤ 1 min,,,slow-binding inhibition of saFabI (saFabI [1]; in words): slow-binding inhibition could not be observed
Oc1cc(Cl)ccc1Oc1ccccc1 [PT52],35.3 ^b min,2.13 ± 0.41 ^d hr^-1,28.2 ^d min,recovery of enzyme activity after dilution (saFabI [2]): full recovery of enzyme activity; k-1 (saFabI [2]): 2.33 ± 0.03 ^c hr^-1; tR (saFabI [2]): 25.8 ^c min
CCCCCCc1ccc(Oc2ccccc2C)c(O)c1 [PT70],,,,"change of affinity by the 2′-substituent (saFabI [1]; B-ring ortho position SAR, in words, PT70 data not shown): increased affinity"
CCCc1ccc(Oc2ccccc2)c(O)c1 [PT02],60.9 ^b min,0.57 ± 0.09 ^d hr^-1,105.3 ^d min,
CCCCCc1ccc(Oc2ccccc2)c(O)c1 [PT03],300.0 ^b min,0.32 ± 0.17 ^d hr^-1,187.5 ^d min,
N#Cc1ccccc1Oc1ccc(Cl)cc1O [PT447],136.4 ^b min,0.47 ± 0.08 ^d hr^-1,127.7 ^d min,recovery of enzyme activity after dilution (saFabI [2]): partially recovered
O=[N+]([O-])c1ccc(Oc2ccccc2)c(O)c1 [PT104],6.6 ^b min,,,slow-binding inhibition of saFabI (saFabI [1]; in words): clear slow-binding inhibition; potency estimated from few doses (saFabI [1]): 1.49 ± 0.27 nM
"CCCCCCc1ccc(Oc2ccccc2)c(O)c1 [PT04, 5-hexyl-2-phenoxyphenol]",,0.13 ± 0.04 ^d hr^-1,461.5 ^d min,

# Source: paper PMC3774598 (Biochemistry, 2013)
